Data taken from ChEMBL document CHEMBL3774312, “5-Substituted 3-isopropyl-7-[4-(2-pyridyl)benzyl]amino-1(2)H-pyrazolo[4,3-d]pyrimidines with anti-proliferative activity as potent and selective inhibitors of cyclin-dependent kinases” (Eur J Med Chem, 2016).
Active and inactive are the calls of the source. The rule behind the calls is not given here.

Columns and labels:
[1] = Cytotoxicity against human G361 cells assessed as reduction in cell viability after 72 hrs by calcein AM staining based fluorescence assay; type: functional; conditions: G-361, 72 h
Method in brief: (§1)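 Cells were grown in DMEM with 10% FBS, penicillin and streptomycin at 37 °C in 5% CO2. Three doses were tested in triplicate for 72 h.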

[2] = test system: K562; experiment: Cytotoxicity against human K562 cells assessed as reduction in cell viability after 72 hrs by calcein AM staining based fluorescence assay; type: functional; conditions: K562, 72 h; method in brief: as §1
[3] = (§2) Cytotoxicity against human HCT116 cells assessed as reduction in cell viability after 72 hrs by calcein AM staining based fluorescence assay; type: functional; conditions: HCT-116, 72 h
Method in brief: (§3)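 Cells were grown in DMEM with 10% FBS, penicillin and streptomycin at 37 °C in 5% CO2. Three doses were tested in triplicate for 72 h. Live cells were read by Calcein AM fluorescence at 485/538 nm.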

[4] = test system: MCF7; experiment: Cytotoxicity against human MCF7 cells assessed as reduction in cell viability after 72 hrs by calcein AM staining based fluorescence assay; type: functional; conditions: for IC50: MCF7, 72 h; method in brief: as §1
[5] = target: Cyclin-dependent kinase 2/cyclin E1 (Homo sapiens, UniProt P24941); experiment: Inhibition of CDK2/Cyclin E (unknown origin) expressed in sf9 cells using histone H1 as substrate in presence of [gamma33P]-ATP; type: cell-based
[6] = target: Cyclin-dependent kinase 5 (Homo sapiens, UniProt Q00535); experiment: Inhibition of CDK5 (unknown origin) using histone H1 as substrate in presence of [gamma33P]-ATP
Cyclin-dependent kinase 5, sequence (Q00535 whole entry): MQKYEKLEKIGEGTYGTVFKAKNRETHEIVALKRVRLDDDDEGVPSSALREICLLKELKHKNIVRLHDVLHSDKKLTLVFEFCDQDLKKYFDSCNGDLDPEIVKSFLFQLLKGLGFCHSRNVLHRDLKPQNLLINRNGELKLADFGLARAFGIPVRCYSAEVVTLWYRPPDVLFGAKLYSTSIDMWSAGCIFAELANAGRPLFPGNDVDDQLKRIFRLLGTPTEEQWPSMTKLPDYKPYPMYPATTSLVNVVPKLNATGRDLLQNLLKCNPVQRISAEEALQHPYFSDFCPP

[7] = test system: MCF7; experiment: Cell cycle arrest in BrdU pulse-labelled human MCF7 cells assessed as accumulation at subG1 phase at 500 to 5000 nM after 24 hrs by propidium iodide staining based flow cytometry; type: functional
[8] = test system: MCF7; experiment: Cell cycle arrest in BrdU pulse-labelled human MCF7 cells assessed as accumulation at late G2/M phase at 500 to 5000 nM after 24 hrs by propidium iodide staining based flow cytometry; type: functional
[9] = test system: MCF7; experiment: Cell cycle arrest in BrdU pulse-labelled human MCF7 cells assessed as accumulation at late S phase at 500 to 5000 nM after 24 hrs by propidium iodide staining based flow cytometry; type: functional
[10] = test system: HCT-116; experiment: as §2; type: functional; method in brief: as §3
[11] = test system: MCF7; experiment: Cell cycle arrest in BrdU pulse-labelled human MCF7 cells assessed as decrease in cells at S phase at 500 to 5000 nM after 24 hrs by propidium iodide staining based flow cytometry; type: functional
[12] = target: Cyclin-dependent kinase 2 (Homo sapiens) (UniProt P24941); experiment: Inhibition of CDK2 in human G361 cells assessed as reduction in phosphorylation of RNA polymerase 2 at C-terminus at 0.075 to 0.75 uM incubated for 24 hrs by immunoblotting analysis; type: cell-based; conditions: G-361
Method in brief: (§4)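 Treated G361 cells were lysed in Laemmli buffer, run on SDS-PAGE and blotted to nitrocellulose. Blots were probed overnight with antibodies to RNA polymerase II phosphorylated at S5 and S2, and to total RNA polymerase II (ARNA-3). Peroxidase secondaries were then applied and signal was detected by ECL with a CCD camera.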

[13] = test system: G-361; experiment: Induction of apoptosis in human G361 cells assessed as caspase3 activation using Ac-DEVD-AMC as substrate at 5 times IC50 preincubated for 24 hrs followed by substrate addition measured after 3 hrs by fluorescence assay; type: functional, cell-based
[14] = test system: G-361; experiment: Induction of apoptosis in human G361 cells assessed as caspase7 activation using Ac-DEVD-AMC as substrate at IC50 preincubated for 24 hrs followed by substrate addition measured after 3 hrs by fluorescence assay; type: functional, cell-based
[15] = test system: G-361; experiment: Induction of apoptosis in human G361 cells assessed as caspase3 activation using Ac-DEVD-AMC as substrate at IC50 preincubated for 24 hrs followed by substrate addition measured after 3 hrs by fluorescence assay; type: functional, cell-based
[16] = target: Cyclin-dependent kinase 2 (Homo sapiens) (UniProt P24941); experiment: Inhibition of CDK2 in human G361 cells assessed as reduction in phosphorylation of RNA polymerase 2 at C-terminus at 0.75 uM incubated for 0.5 to 24 hrs by immunoblotting analysis; type: cell-based; conditions: G-361; method in brief: as §4
[17] = test system: G-361; experiment: Induction of apoptosis in human G361 cells assessed as caspase7 activation using Ac-DEVD-AMC as substrate at 5 times IC50 preincubated for 24 hrs followed by substrate addition measured after 3 hrs by fluorescence assay; type: functional, cell-based
[18] = test system: MCF7; experiment: Cell cycle arrest in BrdU pulse-labelled human MCF7 cells assessed as accumulation at late S phase at 2500 to 20000 nM after 24 hrs by propidium iodide staining based flow cytometry; type: functional
[19] = test system: MCF7; experiment: Cell cycle arrest in BrdU pulse-labelled human MCF7 cells assessed as accumulation at subG1 phase at 2500 to 20000 nM after 24 hrs by propidium iodide staining based flow cytometry; type: functional
[20] = test system: MCF7; experiment: Cell cycle arrest in BrdU pulse-labelled human MCF7 cells assessed as accumulation at late G2/M phase at 2500 to 20000 nM after 24 hrs by propidium iodide staining based flow cytometry; type: functional
[21] = test system: MCF7; experiment: Cell cycle arrest in BrdU pulse-labelled human MCF7 cells assessed as decrease in cell at S phase at 2500 to 20000 nM after 24 hrs by propidium iodide staining based flow cytometry; type: functional
[22] = target: Cyclin-dependent kinase 2 (Homo sapiens) (UniProt P24941); experiment: Inhibition of CDK2 in human G361 cells assessed as reduction in phosphorylation of RNA polymerase 2 at C-terminus at 2.4 to 24 uM incubated for 24 hrs by immunoblotting analysis; type: cell-based; conditions: G-361; method in brief: as §4
[23] = target: Cyclin-dependent kinase 2 (Homo sapiens) (UniProt P24941); experiment: Inhibition of CDK2 in human G361 cells assessed as reduction in phosphorylation of RNA polymerase 2 at C-terminus at 1 uM incubated for 0.5 to 24 hrs by immunoblotting analysis; type: cell-based; conditions: G-361; method in brief: as §4

| Compound | IC50 [1] [µM] | IC50 [2] [µM] | IC50 [3] [µM] | IC50 [4] [µM] | IC50 [5] [µM] | other results |
| --- | --- | --- | --- | --- | --- | --- |
| CC[C@H](CO)Nc1nc(NCc2ccc(-c3ccccn3)cc2)c2ncn(C(C)C)c2n1 | 0.503 | 0.175 | 0.35 | 0.16 |  |  |
| CC(C)c1n[nH]c2c(NCc3ccc(-c4ccccn4)cc3)nc(NCCO)nc12 | 0.039 | 0.038 | 0.027 | 0.051 | 0.031 | IC50 [6]: 0.049 µM |
| CC(C)c1n[nH]c2c(NCc3ccc(-c4ccccn4)cc3)ncnc12 | 0.875 |  | 1.24 |  | 0.197 | Activity [7]: Active; Activity [8]: Active; Activity [9]: Active; Activity [10]: Dose-dependent effect; Activity [4]: Dose-dependent effect; Activity [11]: Active |
| CC(C)c1n[nH]c2c(NCc3ccc(-c4ccccn4)cc3)nc(NCC(C)(C)O)nc12 | 0.048 | 0.029 | 0.085 | 0.024 | 0.009 | inhibition [12]: Active; Activity [13]: Active; Activity [14]: Active; Activity [15]: Active; inhibition [16]: Active; Activity [17]: Active |
| CC(C)c1n[nH]c2c(NCc3ccc(-c4ccccn4)cc3)nc(NCC(O)CO)nc12 (centres undefined) | 0.072 | 0.047 | 0.087 | 0.059 | 0.012 | IC50 [6]: 0.021 µM |
| COc1ccc(CNc2nc(NCc3ccc(-c4ccccn4)cc3)c3[nH]nc(C(C)C)c3n2)cc1 | 7.49 | 3.95 | 17.4 | 5.3 | 1.48 | Activity [18]: Active; Activity [19]: Active; Activity [20]: Active; Activity [21]: Active; Activity [10]: Dose-dependent effect; Activity [4]: Dose-dependent effect |
| CC[C@H](CO)Nc1nc(NCc2ccccc2)c2[nH]nc(C(C)C)c2n1 |  |  |  |  |  | inhibition [22]: Active |
| CC(C)c1n[nH]c2c(NCc3ccc(-c4ccccn4)cc3)nc(N3CCNCC3)nc12 | 0.064 | 0.017 | 0.088 | 0.021 | 0.05 |  |
| CC(C)c1n[nH]c2c(NCc3ccc(-c4ccccn4)cc3)nc(N[C@@H]3CCCC[C@H]3N)nc12 (relative stereo) | 0.477 | 0.175 | 0.427 | 0.295 | 0.046 | IC50 [6]: 0.044 µM |
| CC(C)c1n[nH]c2c(NCc3ccc(-c4ccccn4)cc3)nc(NCCN(C)C)nc12 | 0.64 | 0.125 | 0.39 | 0.225 | 0.467 |  |
| CC(C)c1n[nH]c2c(NCc3ccc(-c4ccccn4)cc3)nc(N3CCOCC3)nc12 | 0.197 | 0.11 | 0.27 | 0.163 | 0.018 | Activity [13]: Active; Activity [14]: inactive; Activity [15]: inactive; inhibition [23]: Active; Activity [17]: Active |
